pIC50: −log10 of the molar value.
tested on: Entamoeba histolytica; assay: Antiamoebic activity against Entamoeba histolytica HM-1:IMSS after 72 hrs by microdilution assay; assay type: functional, organism-based
Method in brief: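 E. histolytica trophozoites grown in TYIS-33 medium; compounds dissolved in DMSO and diluted in medium to a 1 mg/mL stock, then two-fold serial dilutions in wells. Inoculum 1.7 × 10⁴ organisms/well, gassed with nitrogen, 37 °C for 72 h. Cells methanol-fixed and eosin-stained, dye released with 0.1 N NaOH, OD 490 nm read. Percent inhibition versus log dose, IC50 from linear regression.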

Row | Compound | pIC50
1 | CN(Cc1ccccc1)C(=S)N1CCC(c2cccc(Cl)c2)=N1 | 5.54
2 | S=C(N1CCC(c2ccccc2)=N1)N1CCCc2ccccc21 | 5.21
3 | S=C(N1CCC(c2cccc(Cl)c2)=N1)N1CCCc2ccccc21 | 5.75
4 | Cc1ccccc1NC(=S)N1CCC(c2ccccc2)=N1 | 5.32
5 | Cc1ccccc1NC(=S)N1CCC(c2cccc(Cl)c2)=N1 | 5.77
6 | Cc1cccc(NC(=S)N2CCC(c3ccccc3)=N2)c1 | 5.30
7 | Cc1cccc(NC(=S)N2CCC(c3cccc(Cl)c3)=N2)c1 | 5.55
8 | Cc1ccc(NC(=S)N2CCC(c3cccc(Cl)c3)=N2)cc1 | 5.62
9 | Fc1ccc(NC(=S)N2CCC(c3ccccc3)=N2)c(F)c1 | 5.75
10 | Fc1ccc(NC(=S)N2CCC(c3cccc(Cl)c3)=N2)c(F)c1 | 6.29
11 | S=C(NC1C2CC3CC(C2)CC1C3)N1CCC(c2ccccc2)=N1 (stereo not given) | 5.75
12 | CN(Cc1ccccc1)C(=S)N1CCC(c2ccccc2)=N1 | 5.14
13 | S=C(NC1C2CC3CC(C2)CC1C3)N1CCC(c2cccc(Cl)c2)=N1 (stereo not given) | 6.33
14 | Cc1ccc(NC(=S)N2CCC(c3ccccc3)=N2)cc1 | 5.02

Now from value to compound:

Row | pIC50 | Compound
15 | 5.64 | S=C(N1CCCC1)N1CCC(c2cccc(Cl)c2)=N1
16 | 5.35 | CN(Cc1ccccc1)C(=S)N1CCC(c2cccc(Br)c2)=N1
17 | 5.36 | S=C(N1CCCCCC1)N1CCC(c2ccccc2)=N1
18 | 5.96 | S=C(N1CCCCCC1)N1CCC(c2cccc(Br)c2)=N1
19 | 6.05 | S=C(N1CCCCCC1)N1CCC(c2cccc(Cl)c2)=N1
20 | 5.28 | CN(C(=S)N1CCC(c2cccc(Br)c2)=N1)C1CCCCC1
21 | 5.43 | CN(C(=S)N1CCC(c2cccc(Cl)c2)=N1)C1CCCCC1
22 | 5.42 | Cc1ccccc1NC(=S)N1CCC(c2cccc(Br)c2)=N1
23 | 5.43 | S=C(N1CCCC1)N1CCC(c2ccccc2)=N1
24 | 5.47 | Cc1cccc(NC(=S)N2CCC(c3cccc(Br)c3)=N2)c1
25 | 5.27 | Cc1ccc(NC(=S)N2CCC(c3cccc(Br)c3)=N2)cc1
26 | 6.24 | S=C(NC1C2CC3CC(C2)CC1C3)N1CCC(c2cccc(Br)c2)=N1 (stereo not given)
27 | 5.23 | CN(C(=S)N1CCC(c2ccccc2)=N1)C1CCCCC1
28 | 5.55 | S=C(N1CCCC1)N1CCC(c2cccc(Br)c2)=N1
29 | 5.56 | S=C(N1CCC(c2cccc(Br)c2)=N1)N1CCCc2ccccc21
30 | 6.17 | Fc1ccc(NC(=S)N2CCC(c3cccc(Br)c3)=N2)c(F)c1

— ChEMBL document CHEMBL1154438, “Synthesis, spectral studies and antiamoebic activity of new 1-N-substituted thiocarbamoyl-3-phenyl-2-pyrazolines” (Eur J Med Chem, 2009)
